# Results of several laboratories.
# Lines come from different studies, so protocols differ.
# CDK2 with cyclin A: Cyclin-dependent kinase 2, with cyclin A (CDK2, Homo sapiens, UniProt P24941)
# CDK2: Cyclin-dependent kinase 2 (CDK2, Homo sapiens, UniProt P24941)
# CDK2 with cyclin E: Cyclin-dependent kinase 2, with cyclin E (CDK2, Homo sapiens, UniProt P24941)
SMILES,target,effect on,action,method,concentration,endpoint,result
Cc1ncc(C)n2nc(/C=C/c3nc(N4CCCC4)cc(N4CCOCC4)n3)nc12,CDK2 with cyclin A,enzyme activity,inhibitor,,10 µM,inhibition,-3%
Nc1ncc(-c2nc(N3CCOCC3)nc(N3CCOCC3)n2)c(C(F)F)n1,CDK2,binding,,competition with immobilised ligand,10 µM,remaining binding,100%
N#CC1(c2ccccn2)CCN(Cc2cc(C(=O)O)c(=O)n3ccccc23)CC1,CDK2,cell-free assay,,competition with immobilised ligand,1 µM,remaining binding,100%
COc1ncccc1-c1cnn2ccc(N3CCN(C(=O)OC(C)C)CC3)nc12,CDK2,binding,,competition with immobilised ligand,1 µM,remaining binding,99%
CC(C)(C)c1cc(C=C(C#N)C#N)cc(Br)c1O,CDK2 with cyclin E,enzyme activity,inhibitor,,0.5 µM,remaining activity,77.6%
Cn1cncc1[C@@](O)(COc1ccc(C#N)cc1-c1ccc(OC(F)(F)F)cc1)c1ccc(C#N)cc1,CDK2,cell-free assay,,competition with immobilised ligand,1 µM,remaining binding,89%
O=c1[nH]c2ccccc2n1C1CCN(Cc2ccc(-c3[nH]c4cc5ncnc5cc4nc3-c3ccccc3)cc2)CC1,CDK2 with cyclin E,cell-free assay,,,0.5 µM,remaining signal,95.6%
Cn1cc(-c2cc(F)cc(N3CCn4c(cc5c4CCCC5)C3=O)c2CO)cc(Nc2ccc(N3CCN(C4COC4)CC3)cn2)c1=O,CDK2 with cyclin A,enzyme activity,inhibitor,,0.1 µM,inhibition,7%
O=C(Nc1cccnn1)N1CCN([C@@H]2CCOc3cc(C(F)(F)F)ccc32)CC1,CDK2 with cyclin E,cell-free assay,inhibitor,,20 µM,inhibition,3%
C#Cc1n[nH]c2c(-c3cn([C@@H](C)c4ccccc4)c(=O)[nH]c3=O)cc(F)cc12,CDK2 with cyclin A,enzyme activity,inhibitor,,0.1 µM,inhibition,6.3%
Cn1cc(-c2cccc(N3CCc4c(sc5c4CC(C)(C)C5)C3=O)c2CO)cc(Nc2ccncn2)c1=O,CDK2 with cyclin A,enzyme activity,inhibitor,,1 µM,inhibition,-4%
